In assay [1] the target is Cholecystokinin receptor type A (Cavia porcellus). Kind of assay: Ability to displace 1 nM [3H]pCCK-8 from Cholecystokinin type A receptor in guinea pig pancreatic membranes.
In assay [2] the target is Gastrin/cholecystokinin type B receptor (Rattus norvegicus) (UniProt P30553). Nature of the assay: Ability to displace 1 nM [3H]pCCK-8 from rat Cholecystokinin type B receptor stably expressing in CHO cells.
Assay [3] relates to CHO. Nature of the assay: Agonistic activity on inositol phosphate production by intact transfected CHO cells. The format is functional, cell-based. Conditions: Cricetulus griseus. In outline: (§1)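 Functional agonism on intact CHO cells transfected with CCK2 receptors. Two read-outs were measured, inositol phosphate production and arachidonic acid liberation, each expressed as EC50.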

For assay [4], the system named is CHO. Kind of assay: Compound was evaluated for maximum binding of [3H]BBL454 to two sites in CHO cells with high affinity. The format is functional, Cricetulus griseus.
The subject of assay [5] is CHO. Kind of assay: Compound was evaluated for binding of [3H]BBL454 to two sites in CHO cells with low affinity. It is filed as functional, Cricetulus griseus.
Assay [6] has as its system CHO. Nature of the assay: Compound was evaluated for binding of [3H]BBL454 to two sites in CHO cells with high affinity. The format is functional, Cricetulus griseus.
For assay [7], the system named is CHO. Nature of the assay: Agonistic activity on arachidonic acid liberation by intact transfected CHO cells. It is filed as functional, cell-based. The following applies: Cricetulus griseus. In outline:
as §1

Non-standard residues stand in square brackets, D forms with d. Residues, ends and D or L forms follow the SMILES beside them. *: point of attachment. NMeNle = CCCC[C@H](NC)C(=O)O; X1 = CCCCCNC(=O)CC(=O)*; Boc = CC(C)(C)OC(=O)*

Gastrin/cholecystokinin type B receptor (Rattus norvegicus), sequence (P30553 whole entry, looked up): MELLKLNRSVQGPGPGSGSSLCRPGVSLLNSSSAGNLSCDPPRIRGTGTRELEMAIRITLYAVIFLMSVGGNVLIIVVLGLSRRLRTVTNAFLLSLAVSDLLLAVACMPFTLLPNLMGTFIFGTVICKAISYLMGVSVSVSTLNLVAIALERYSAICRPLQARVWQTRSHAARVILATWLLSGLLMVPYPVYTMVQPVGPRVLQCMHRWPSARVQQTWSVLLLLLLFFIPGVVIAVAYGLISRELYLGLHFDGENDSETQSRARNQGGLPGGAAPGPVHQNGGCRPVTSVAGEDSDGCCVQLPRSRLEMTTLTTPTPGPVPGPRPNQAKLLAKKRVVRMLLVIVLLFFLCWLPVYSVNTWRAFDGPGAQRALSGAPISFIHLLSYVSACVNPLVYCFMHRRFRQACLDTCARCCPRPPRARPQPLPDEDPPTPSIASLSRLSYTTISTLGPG

With `CCCC[C@@H](C(=O)N[C@@H](CC(=O)O)C(=O)N[C@@H](Cc1ccccc1)C(N)=O)N(C)C(=O)[C@H](Cc1c[nH]c2ccccc12)NC(=O)OC(C)(C)C` (Boc-W[NMeNle]DF-NH2), the Ki in assay [1] was more than 5000 nM; in assay [2], 2.6 nM.
Take `CCCCCNC(=O)CC(=O)N[C@@H](Cc1c[nH]c2ccccc12)C(=O)N(C)[C@@H](CCCC)C(=O)N[C@@H](CC(=O)O)C(=O)N[C@@H](Cc1ccccc1)C(N)=O` (X1-W[NMeNle]DF-NH2): the figures for the Ki in assay [1] and in assay [2] were 3640 nM and 2.66 nM, respectively. The EC50 with CHO [3] is 2 nM; in the assay on CHO [7] it was 6.9 nM. This compound displayed a Bmax1 in the assay on CHO [4] of 120 fmol/mg. The compound further showed a KD2 in the assay with CHO [5] of 194 nM. Further, the KD1 with CHO [6] came out at 0.71 nM.

(Values after ChEMBL document CHEMBL1146828, “Synthesis and biological characterisation of [3H]BBL454, a new CCK2 selective radiolabelled agonist displaying original pharmacological properties” (Bioorg Med Chem Lett, 2004).)
